Activity calls are given as the source filed them. No cut-off for these calls is given here.
How the values were obtained:
[1] = biological target: Interleukin-6 (Homo sapiens) (UniProt P05231); assay: Inhibition of IL-6 signaling pathway in human HepG2 cells transfected with p-STAT3-Luc assessed as reduction in IL-6 induced STAT3 phosphorylation at 20 ug/ml preincubated for 1 hr followed by IL-6 induction measured after 10 mins by immunoblot analysis; format: cell-based
Outline: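 HepG2 cells were grown in MEM to 80% confluence and serum-starved for 6 h. They were treated with compound for 1 h, then with IL-6 (20 ng/ml) for 10 min. Lysates were run on SDS-PAGE and immunoblotted with anti-phospho-STAT3. Scanned band intensity was expressed relative to the IL-6-only band, set at 100%.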

[2] = tested on: TH2 cell; assay: Antiinflammatory activity in C57BL6 mouse CD4-positive T-effector TH2 cells assessed as suppression of IL-4 levels at 10 uM preincubated for 3 to 4 days followed by anti-CD3 stimulation for 24 hrs by ELISA; format: functional, cell-based
Outline: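 Mouse C57BL6 lymph node and spleen CD4+ T cells were primed for 24 h with anti-CD3 (2 µg/ml) and anti-CD28 (1 µg/ml). Th2 polarization used IL-4 (10 ng/ml) and anti-IFN-γ (1 µg/ml) with compound at 10 µM, refreshed every other day for 3-4 days. Cells were restimulated with anti-CD3 (1 µg/ml) for 24 h, and supernatant IL-4 was measured by biotin/streptavidin-peroxidase sandwich ELISA.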

[3] = tested on: TH2 cell; assay: Antiinflammatory activity in C57BL6 mouse CD4-positive T-effector TH2 cells assessed as suppression of IL-13 levels at 10 uM preincubated for 3 to 4 days followed by anti-CD3 stimulation for 24 hrs by ELISA; format: functional, cell-based
[4] = Proinflammatory activity in C57BL6 mouse CD4-positive T-effector Th1 cells assessed as increase in anti-CD3/IL-12-induced IFNgamma levels at 10 uM preincubated for 3 to 4 days followed by anti-CD3 stimulation for 24 hrs by ELISA; format: ADME, cell-based; conditions: th1, 24 h
Outline: (§1)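 CD4+ T cells were isolated from C57BL6 mouse lymph node and spleen and primed with anti-CD3 (2 µg/ml) plus anti-CD28 (1 µg/ml) for 24 h. Compound (10 µM) was added with IL-12 (10 ng/ml) and anti-IL-4 (5 µg/ml), renewed every other day for 3-4 days, then cells were restimulated with anti-CD3 (1 µg/ml) for 24 h. Supernatant cytokine was measured by sandwich ELISA with peroxidase-streptavidin and OD read-out.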

[5] = tested on: Th17; assay: Antiinflammatory activity in C57BL6 mouse CD4-positive T-effector Th17 cells assessed as suppression of IL-17 levels at 10 uM preincubated for 3 to 4 days followed by anti-CD3 stimulation for 24 hrs by ELISA; format: functional, cell-based
[6] = Proinflammatory activity in C57BL6 mouse CD4-positive T-effector Th1 cells assessed as increase in anti-CD3/IL-12-induced IL-2 levels at 10 uM preincubated for 3 to 4 days followed by anti-CD3 stimulation for 24 hrs by ELISA; format: ADME, cell-based; conditions: th1, 24 h; outline: as §1
[7] = tested on: TH2 cell; assay: Antiinflammatory activity in C57BL6 mouse CD4-positive T-effector TH2 cells assessed as suppression of IL-5 levels at 10 uM preincubated for 3 to 4 days followed by anti-CD3 stimulation for 24 hrs by ELISA; format: functional, cell-based
[8] = Cytotoxicity against human HepG2 cells assessed as cell viability at 10 ug/ml after 48 hrs by MTT assay; format: cell-based; conditions: read-out: Activity
Outline: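 HepG2 cells in MEM with 10% FBS were exposed to compound at 1, 3, 10, 30 or 100 µg/ml for 48 h, then given MTT for 3 h. Formazan was dissolved in DMSO and OD read at 570 nm. Triplicates from three independent experiments, mean ± SE.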

[9] = tested on: Th1; assay: Antiinflammatory activity in C57BL6 mouse CD4-positive T-effector Th1 cells assessed as suppression of anti-CD3/IL-12-induced IFNgamma levels at 10 uM preincubated for 3 to 4 days followed by anti-CD3 stimulation for 24 hrs by ELISA; format: functional, cell-based; outline: as §1
[10] = tested on: Th1; assay: Antiinflammatory activity in C57BL6 mouse CD4-positive T-effector Th1 cells assessed as suppression of anti-CD3/IL-12-induced IL-2 levels at 10 uM preincubated for 3 to 4 days followed by anti-CD3 stimulation for 24 hrs by ELISA; format: functional, cell-based; outline: as §1

Interleukin-6 (Homo sapiens), sequence (P05231 whole entry): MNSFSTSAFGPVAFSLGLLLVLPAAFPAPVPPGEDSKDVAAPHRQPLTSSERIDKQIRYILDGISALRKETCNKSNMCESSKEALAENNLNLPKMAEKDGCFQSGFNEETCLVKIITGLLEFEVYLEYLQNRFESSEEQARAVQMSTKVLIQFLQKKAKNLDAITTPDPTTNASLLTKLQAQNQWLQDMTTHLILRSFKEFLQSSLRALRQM

Row | SMILES | inhibition [1] | viability at 48 h, 10 ug/ml [8] | other results
1 | CCCCCCCc1ccc(C(=O)Nc2ccc3oc(Nc4ccc(CC)cc4)nc3c2)cc1 | 57.2% | – | –
2 | CCOc1ccccc1C(=O)Nc1ccc2oc(Nc3ccc(CC)cc3)nc2c1 | 58% | – | –
3 | CCc1ccc(Nc2nc3cc(NC(=O)c4ccc([N+](=O)[O-])cc4Cl)ccc3o2)cc1 | 20% | – | –
4 | CCc1ccc(Nc2nc3cc(N)ccc3o2)cc1 | 97.5% | 70.8% | Activity [2]: Active; Activity [3]: Active; Activity [5]: Active; Activity [9]: Active; Activity [10]: Active; Activity [7]: Active
5 | CCc1ccc(Nc2nc3cc(NC(=O)c4cc([N+](=O)[O-])ccc4Cl)ccc3o2)cc1 | 65.6% | – | –
6 | CCc1ccc(Nc2nc3cc(NC(=O)c4ccccc4Nc4cccc(C(F)(F)F)c4)ccc3o2)cc1 | 84.6% | 38.2% | –
7 | CCc1ccc(Nc2nc3cc(NC(=O)c4cc(OC)c(OC)c(OC)c4)ccc3o2)cc1 | 83.7% | 16.4% | –
8 | CCc1ccc(Nc2nc3cc(NC(=O)c4cc(F)cc(C(F)(F)F)c4)ccc3o2)cc1 | 50.2% | – | –
9 | CCc1ccc(Nc2nc3cc(NC(=O)c4ccc(C(C)(C)C)cc4)ccc3o2)cc1 | 86.5% | 59.8% | –

More lines, main results first:

Row | inhibition [1] | SMILES | viability at 48 h, 10 ug/ml [8] | other results
10 | 12.1% | CCc1ccc(Nc2nc3cc(NC(=O)c4ccc(Cl)cc4)ccc3o2)cc1 | – | Activity [2]: inactive; Activity [3]: inactive; Activity [4]: Toxic; Activity [5]: inactive; Activity [6]: Toxic; Activity [7]: inactive
11 | 91.7% | CCc1ccc(Nc2nc3cc(NC(=O)c4cccc(CCl)c4)ccc3o2)cc1 | 41.1% | –
12 | 26.2% | CCc1ccc(Nc2nc3cc(NC(=O)c4ccc(OC)c(OC)c4)ccc3o2)cc1 | – | –
13 | 61.7% | CCc1ccc(Nc2nc3cc(NC(=O)Cc4ccccc4)ccc3o2)cc1 | – | –
14 | 93.1% | CCc1ccc(Nc2nc3cc(NC(=O)c4ccccc4)ccc3o2)cc1 | 65.6% | –
15 | 63.3% | CCc1ccc(Nc2nc3cc(NC(=O)c4ccc(CC)cc4)ccc3o2)cc1 | – | –
16 | 69.3% | CCc1ccc(Nc2nc3cc(NC(=O)c4ccc(Cl)c(Cl)c4)ccc3o2)cc1 | – | –
